Tested on: MS2 coat protein
Assay: apparent Kd, MS2 coat protein; higher = weaker binding; RNA-MaP array; FMN 200 µM where present
In short: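 Stalled E. coli RNA polymerase transcribed each design on Illumina sequencing-chip clusters. The clusters were titrated with SNAP-549-labelled MS2 coat protein, starting at 0.7 or 1.5 nM and doubling up to 3 µM, first without ligand and then with constant ligand, in 100 mM Tris-HCl pH 7.5, 80 mM KCl, 4 mM MgCl2, BSA, DTT, yeast tRNA and Tween-20. Green signal was normalised to red-channel RNA signal and to the control-cluster median Fmax. The apparent Kd is the median of filtered binding-curve fits made for each cluster.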

[1] = designed as: ON switch for flavin mononucleotide, no ligand
[2] = ligand present: flavin mononucleotide, designed as: ON switch for flavin mononucleotide
[3] = designed as: OFF switch for flavin mononucleotide, no ligand
[4] = ligand present: flavin mononucleotide, designed as: OFF switch for flavin mononucleotide

## AUAUGAUAGAUAGGAUAUACAGUUGAAUAAUAAGUAGAAGGAUCAAAUGGGAAUUAUACAUGAGGAUCACCCAUGUUUUUGGAU
[1]
  apparent Kd: 44.1 nM
[2]
  apparent Kd: 35.8 nM

## UCACGGGAUUGAGGAUAUAUAUUAAUUUUUACAAUAGAAGGCAAAUUGUUAGAUUAUUCACUAUACAUGAGGAUCACCCAUGUU
[3]
  apparent Kd: 23.6 nM
[4]
  apparent Kd: 21.7 nM

## UUGAUUAUACAAGGAUAUCAAUUGUAAUUAAGACUUACAUGAGGAUCACCCAUGUUAAUAUUUUAUGAGAAGGUGUAUUUUCAG
[1]
  apparent Kd: 38.3 nM
[2]
  apparent Kd: 25.7 nM

## GCGUGACAUGAGGAUCACCCAUGUGAGGAUAUCUGGAUAAUCUUUAUUUUAGAUAUCCAGAGAAGGCACAUGCU
[3]
  apparent Kd: 162 nM
[4]
  apparent Kd: 117 nM

## ACGACGAAAGUCGAACGAUGUAGCAGAAGGACAUGAGGAUCACCCAUGUCAGCUGUGCAAAACAUGUAGGAUAUGCUACAUCGA
[3]
  apparent Kd: 6.14 nM
[4]
  apparent Kd: 11.3 nM

## AGAAAACAUGAGGAUCACCCAUGUGAGGAUAUCGAUGUCCAAGGCCGGGUGCGGGACUCGAGAAGGCACUUGGA
[3]
  apparent Kd: 76.9 nM
[4]
  apparent Kd: 32.3 nM

## CUUUCGUGAGGAUAUGUGGCUUCGAUCGUGAGAUCGAAACUACAGAAGGCACAUGAGGAUCACCCAUGUUCCUC
[3]
  apparent Kd: 33.9 nM
[4]
  apparent Kd: 540 nM

## AGUCGGAGCAGAGGAUAUACAUGAGGAUCACCCAUGUAAUAUGAUCUAGCCAGGAAACUGGCAAUGUAGAAGGCUGCUCCGACA
[3]
  apparent Kd: 92.3 nM
[4]
  apparent Kd: 797 nM

## GCCAGUUAUGUAGGAUAUGCGAAGCGAGCCUGAGCAGAAGGACAUGAGGAUCACCCAUGUGUUGCGGUUUGAGUACUGAUCGCU
[3]
  apparent Kd: 24.4 nM
[4]
  apparent Kd: 89.4 nM

## UACAUUACUUAGAAGGGAUAUAUAUAAUUUUAGUCAGGAUAUAGAUACAAUACAACAUGAGGACAUGAGGAUCACCCAUGUAUU
[1]
  apparent Kd: 17.9 nM
[2]
  apparent Kd: 13.4 nM

## CCGGAAAUACAGGAUAUAGGAGUCGAUAGACUCCUAGAAGGGUAUACAUGAGGAUCACCCAUGUGUCCUACCGG
[3]
  apparent Kd: 26.5 nM
[4]
  apparent Kd: 31.7 nM

## AACAGUAGAGGAUAUACAUGAGGAUCACCCAUGUGAUAAUUACGUGGCGUACCACGAAGUAGAAGGCUACUGGA
[3]
  apparent Kd: 65.6 nM
[4]
  apparent Kd: 316 nM

## AAAAAACAUGAGGAUCACCCAUGUAAGGAUAUGCUAAAAAAAAAAAAAAAAAAAAAAUGCAGAAGGUACAAAAA
[3]
  apparent Kd: 63.6 nM
[4]
  apparent Kd: 78.2 nM

## CGACCCUGAACGAAAUCAUGCAGUCAGGAUAUACAUGAGGAUCACCCAUGUGCGUACCAACUCGUGUAGAAGGGACUUUCAGGG
[3]
  apparent Kd: 12.7 nM
[4]
  apparent Kd: 33.2 nM

## AAAAUAAAAAGGCAGGAUAUCCAAAAUAAAACAUGAGGAUCACCCAUGUAAAUAAAAAUAAAGUGGGAGAAGGGUUAAAAAUAAAA
[1]
  apparent Kd: 58.3 nM
[2]
  apparent Kd: 45.3 nM

## GUAGAGUAGUGAGGAUAUACGAGCUCGAUAGAGCGGCGAUCCAAUAAUACAUGAGGAUCACCCAUGUAGAAGGCACUUCUCUAC
[3]
  apparent Kd: 6.71 nM
[4]
  apparent Kd: 91 nM

## AGGUGUCCUGAGAAAUUUCUCCACAUGAGGAUCACCCAUGUAGAGGAUAUCGACGCUGUGCGGUUCGAGAAGGCUACACUAAUU
[3]
  apparent Kd: 6.54 nM
[4]
  apparent Kd: 22.7 nM

## GUGCGUGGCUAGGAUAUUGUGGGUUUUUGUCAGCGAGAAGGAGCCACAUGAGGAUCACCCAUGUGGUGUUGCUC
[3]
  apparent Kd: 187 nM
[4]
  apparent Kd: 57.1 nM

## UCGGAGAAAGGAUAUACACCAAGGGUAUAGUAGGAUCCUGGACAUGAGGAUCACCCAUGUAGAAGGUUCACUGC
[3]
  apparent Kd: 60.1 nM
[4]
  apparent Kd: 31.1 nM

## UCCUUGGAAGGAUAUCGAUAGGCUUACAUGAGGAUCACCCAUGUUGGGAUGUCUUUCUGUCGAGAAGGUUCGUUUU
[3]
  apparent Kd: 19.7 nM
[4]
  apparent Kd: 21.4 nM

## CAGCGAAAGCUGAAUCUGUAGAGAGAGGAUAUACAUCAUAAGAUGCAUACAUGAGGAUCACCCAUGUAGAAGGCUCUCUACAGU
[3]
  apparent Kd: 5.49 nM
[4]
  apparent Kd: 6.83 nM

## ACCUUACAUGAGGAUCACCCAUGUUAGGAUAUCUCGCCUGCGCUAACAAAGCGCAGGCAGAGAAGGGACGCGGG
[3]
  apparent Kd: 28.5 nM
[4]
  apparent Kd: 31.8 nM

## GCUCUAUGCGAGAAGGCGUGAAACAUGAGGAUCACCCAUGUCAGAGAUAUGAGGAUAUUGCAUAGAGCAAAAGACGGAAACGUC
[1]
  apparent Kd: 12.2 nM
[2]
  apparent Kd: 5.02 nM

## CCUCCACAUGAGGAUCACCCAUGUCACACUCCGUCAGGAUAUAGCCUGCAUCCGCUGUGGCUAGAAGGGACUGCUG
[1]
  apparent Kd: 332 nM
[2]
  apparent Kd: 303 nM

## UGGUCGGAGACAGGAUAUGUGACUGCAUAGUGCACAGAAGGGUCUACAUGAGGAUCACCCAUGUCACCGACCACCAAACAACAA
[1]
  apparent Kd: 626 nM
[2]
  apparent Kd: 55.2 nM

## ACGUUAAUUCGAGGAUAUCGGUGAUAUAUAUUACGAGAAGGCGAUAAUUGUGAUAAACUUAUAGACAUGAGGAUCACCCAUGUA
[1]
  apparent Kd: 42.1 nM
[2]
  apparent Kd: 38.2 nM

## AGAAAACAUGAGGAUCACCCAUGUGAGGAUAUCGAUGUCCAAGUCCGGGUGCGGGACUCGAGAAGGCACUUGGG
[3]
  apparent Kd: 55.9 nM
[4]
  apparent Kd: 55 nM

## UCAUAUUUACAAGGAUAUCAAUUAUUUAUACAUCCUACAUGAGGAUCACCCAUGUUUUUAUAUUUUGAGAAGGUGUAAUGUCGG
[1]
  apparent Kd: 44.4 nM
[2]
  apparent Kd: 40.4 nM

## GUGUGAUUAAGAGGAUAUAUACAACAUGAGGAUCACCCAUGUACCCGUGUAGUAGAAGGUUUGUUUUUAUAUAAUAUUAUAUUU
[1]
  apparent Kd: 26.5 nM
[2]
  apparent Kd: 21.9 nM

## AGGCAGGACCAGAAGGACAUGAGGAUCACCCAUGUAGGAUAUGGGCGUGGUUUAUGGGUACCUGGGAGAAUGACUGGGUUGUCA
[1]
  apparent Kd: 363 nM
[2]
  apparent Kd: 29.4 nM

## UGUGUGAGACAGGAUAUGCUGGAUGAGAGGCGGGUAGAAGGGUCUACAUGAGGAUCACCCAUGUGGCCGGUUGG
[3]
  apparent Kd: 17 nM
[4]
  apparent Kd: 16.9 nM

## GGAAAUCAUGUAGGAUAUGCAUGGCGAAGCUACGCAGAAGGACAUGAGGAUCACCCAUGUUCUGGCUACCGGAUACGGUGGCAA
[3]
  apparent Kd: 20.7 nM
[4]
  apparent Kd: 94.3 nM

## UGAAAUCAUGUAGGAUAUGCAUGGCGAAGCUGCGCAGAAGGACAUGAGGAUCACCCAUGUUAUAGCUACCCAGUUCGGUGGCAA
[3]
  apparent Kd: 37.3 nM
[4]
  apparent Kd: 171 nM

## CUUUUGUGAGGAUAUUAGUAGUAAAAAAAUAAAAUUACUACUGAGAAGGCACAUGAGGAUCACCCAUGUUUCUC
[3]
  apparent Kd: 28.2 nM
[4]
  apparent Kd: 115 nM

## AAUAACAGAGGAUAUACUAUUUUAUGUGUUUGUUAUUUUGAACAUGAGGAUCACCCAUGUAGAAGGCUGAUUGA
[3]
  apparent Kd: 47 nM
[4]
  apparent Kd: 44 nM

## UAGAACCUAGGAUAUACUUGGACCACUAAUGCACAGAUAUAACAUGAGGAUCACCCAUGUAGAAGGAGGAGUAA
[3]
  apparent Kd: 40.4 nM
[4]
  apparent Kd: 32.4 nM

## GUCGUGUGAGGAUAUGAUUUUUAGGCGGGAUUGCGACUGCUUCAGAAGGCACAUGAGGAUCACCCAUGUAUGAA
[3]
  apparent Kd: 11.3 nM
[4]
  apparent Kd: 38.8 nM

## UCCGCGGACAUAGGAUAUACUGCGAAAUUUCUAGUAGAAGGGUGACCGCACGUGCGAACUGUACAUGAGGAUCACCCAUGUACU
[1]
  apparent Kd: 21.4 nM
[2]
  apparent Kd: 23.1 nM

## ACGACGAAAGUCGAACGAUGUAGCAGAAGGACAUGAGGAUCACCCAUGUCAGCUGUGAAAACCAUGUAGGAUAUGCUACAUCGA
[3]
  apparent Kd: 38.5 nM
[4]
  apparent Kd: 291 nM

## CAGCUGAAUGUGAGGAUAUCUAGAGCUGCGGCUCUAGAGAAGGCACAUGAGGAUCACCCAUGUCUCAACAGCUG
[3]
  apparent Kd: 40.7 nM
[4]
  apparent Kd: 294 nM

## AACAAACAUGAGGAUCACCCAUGUGAGGAUAUCGAAACAACAAACAACAAACAACAAACGAGAAGGCGCAACAA
[3]
  apparent Kd: 29.1 nM
[4]
  apparent Kd: 27.6 nM

## AGUGUCAUUUAGAAGGCCUCAUGACAUGAGGAUCACCCAUGUUAUCAUGGGAGGAUAUGGAUGAUAUAGCUACGUUUCGUAGCA
[1]
  apparent Kd: 233 nM
[2]
  apparent Kd: 78.2 nM

## AAUGGGCACCAGAAGGACAUGAGGAUCACCCAUGUAGGAUAUGGGCGUUGAAGAUGUCUGAACGAGUUGCUGGAAGGAUAUGGG
[1]
  apparent Kd: 305 nM
[2]
  apparent Kd: 41 nM

## GCCUCAGAAUUAAUUGUGAGAAGCAGAAGGCUAUAUCUUAUGUUAAACAUGAGGAUCACCCAUGUAGAGGAUAUGCUAUUACAG
[3]
  apparent Kd: 7.68 nM
[4]
  apparent Kd: 17.7 nM

## AAUUGAAACGUAGGAUAUCGCUAUAAAUUAACACGAGAAGGACGUACAUGAGGAUCACCCAUGUUAAAUGGUGUAGUUUAGUUG
[3]
  apparent Kd: 32.8 nM
[4]
  apparent Kd: 95.5 nM

## UGUCGGAGCAGAGGAUAUUACAUGAGGAUCACCCAUGUAUAAAGAUCAAGCUGGAAACAGCAAUGUAAGAAGGCUGCUCCGACA
[3]
  apparent Kd: 60.4 nM
[4]
  apparent Kd: 418 nM

## GCUUGUGAAGGAUAUACUGGCGGCGUGCGCUCGAAGCACGCACAUGAGGAUCACCCAUGUAGAAGGUCAGGCGU
[3]
  apparent Kd: 16.3 nM
[4]
  apparent Kd: 13.8 nM

## AUCGAACAUGAGGAUCACCCAUGUCAGUCGAACCAAGGAUAUGGGCAGGGUUCUCUUGCACCAGAAGGUGGCUAAA
[1]
  apparent Kd: 56.9 nM
[2]
  apparent Kd: 95.7 nM

## UGUUGUAUUACAGGAUAUCUAUUGUUUUUUUUUAGAGAAGGGUAUUCACAUGAGGAUCACCCAUGUAUAUACGAGGAAGUUGUG
[1]
  apparent Kd: 60.7 nM
[2]
  apparent Kd: 71.3 nM

## UAAUAAUAAUAAUAAUGGACGAUACAUGAGGAUCACCCAUGUAAGGAUAUGCAGUGGAAUACACUGCAGAAGGUACAUACGUCC
[3]
  apparent Kd: 15.7 nM
[4]
  apparent Kd: 23 nM

## GGUCCACAUGAGGAUCACCCAUGUUAGGAUAUCUCGCCCGAGUCCAUAUGGGCCGGGCAGAGAAGGAAUGUGAA
[3]
  apparent Kd: 21 nM
[4]
  apparent Kd: 22.6 nM

## AUAAAUGAGGAGGAUAUCGAAUCGGAAACGAUUCGAGAAGGCCUAACAUGAGGAUCACCCAUGUUCCUUAAAUA
[3]
  apparent Kd: 28.8 nM
[4]
  apparent Kd: 42.2 nM

## AGAGCCUCGUGAGGAUAUACAUGAGGAUCACCCAUGUAAUAAAGUGAACGGAGGAAACUCCGAAUGUAGAAGGCACGAGGCUCA
[3]
  apparent Kd: 44.5 nM
[4]
  apparent Kd: 391 nM

## UAGAAGUCAGGAUAUGCUGCUCGUCACUUGCGUGAUGAGUAGCAGAAGGGACAUGAGGAUCACCCAUGUAAAGA
[3]
  apparent Kd: 57.4 nM
[4]
  apparent Kd: 79.9 nM

## AUAAUGUAAGGAUAUCAGUCGACUAGCUGCGGCUAGUCGACUGAGAAGGUACAUGAGGAUCACCCAUGUGUUUC
[3]
  apparent Kd: 40.9 nM
[4]
  apparent Kd: 183 nM

## AGUGUGUGGCAGGAUAUGCGAUUUGUCGGUGUUGCAGAAGGGUCUACAUGAGGAUCACCCAUGUGUGCGGUUGA
[3]
  apparent Kd: 184 nM
[4]
  apparent Kd: 309 nM
